# Measurements reported in ChEMBL document CHEMBL5257036, “Benzophenone-nucleoside derivatives as telomerase inhibitors: Design, synthesis and anticancer evaluation in vitro and in vivo” (Eur J Med Chem, 2016).
# Activity calls are given as the source filed them. The rule behind the calls is not given here.
# What was measured:
# HeLa = assay: Antiproliferative activity against human HeLa cells measured after 48 hrs by MTT assay; format: functional, cell-based
# How it was run: (§1)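 Cells grown to log phase in RPMI 1640 with 10% FBS, seeded at 3 × 10⁴ cells/mL, and preincubated 24 h at 37 °C, 5% CO₂. Compounds were added at pre-set concentrations to 6 wells each, with doxorubicin as reference, and exposed for 48 h. MTT was then added and absorbance read at 570 nm.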
# SMMC-7721 = assay: Antiproliferative activity against human SMMC-7721 cells measured after 48 hrs by MTT assay; format: functional, cell-based; details: SMMC-7721, 48 h; how it was run: as §1
# HepG2 [1] = assay: Antiproliferative activity against human HepG2 cells measured after 48 hrs by MTT assay; format: functional, cell-based; details: HepG2, 48 h; how it was run: as §1
# SGC-7901 [2] = assay: Antiproliferative activity against human SGC-7901 cells measured after 48 hrs by MTT assay; format: functional, cell-based; details: SGC-7901, 48 h; how it was run: as §1
# [3] = target: Telomerase reverse transcriptase (Homo sapiens, UniProt O14746); assay: Inhibition of telomerase activity in human SGC-7901 cells incubated for 24 hrs by TRAP-PCR-ELISA assay; format: cell-based
# How it was run: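 Extract was mixed with TRAP reaction mix, incubated 25 °C for 30 min, then 35 PCR cycles (94/50/72 °C). Products detected by anti-DIG-peroxidase ELISA at 490 nm; mean ± SD.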
# SGC-7901 [4] = assay: Induction of cell cycle arrest in human SGC-7901 cells assessed as accumulation in G2 phase at 2 uM incubated for 48 hrs by PI staining based flow cytometry analysis (reference value: 24.6%); format: functional
# SGC-7901 [5] = assay: Induction of cell cycle arrest in human SGC-7901 cells assessed as accumulation in G1 phase at 2 uM incubated for 48 hrs by PI staining based flow cytometry analysis (reference value: 38.1%); format: functional
# SGC-7901 [6] = assay: Induction of cell cycle arrest in human SGC-7901 cells assessed as accumulation in S phase at 1 uM incubated for 48 hrs by PI staining based flow cytometry analysis (reference value: 37.4%); format: functional
# SGC-7901 [7] = assay: Induction of cell cycle arrest in human SGC-7901 cells assessed as accumulation in G2 phase at 1 uM incubated for 48 hrs by PI staining based flow cytometry analysis (reference value: 24.6%); format: functional
# SGC-7901 [8] = assay: Induction of cell cycle arrest in human SGC-7901 cells assessed as accumulation in G1 phase at 1 uM incubated for 48 hrs by PI staining based flow cytometry analysis (reference value: 38.1%); format: functional
# SGC-7901 [9] = assay: Induction of apoptosis in human SGC-7901 cells assessed as late apoptotic cells at 4 uM incubated for 48 hrs by Annexin V-FITC/propidium iodide staining based flow cytometry (reference value: 1.11%); format: functional
# How it was run: (§2)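 SGC-7901 cells treated 48 h at three concentrations; untreated cells served as control. Harvested cells were suspended in annexin-binding buffer (1 × 10⁶ cells/mL), incubated with annexin V-FITC for 15 min, then PI for 5 min at 4 °C in the dark, and analysed immediately by flow cytometry. Quadrants scored necrotic/late apoptotic, early apoptotic and normal cells. At least 3 runs.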
# SGC-7901 [10] = assay: Induction of apoptosis in human SGC-7901 cells assessed as early apoptotic cells at 4 uM incubated for 48 hrs by Annexin V-FITC/propidium iodide staining based flow cytometry (reference value: 2.12%); format: functional; how it was run: as §2
# SGC-7901 [11] = assay: Induction of apoptosis in human SGC-7901 cells assessed as viable cells at 4 uM incubated for 48 hrs by Annexin V-FITC/propidium iodide staining based flow cytometry (reference value: 96.7%); format: functional; details: read-out: Activity; how it was run: as §2
# SGC-7901 [12] = assay: Induction of apoptosis in human SGC-7901 cells assessed as necrotic cells at 2 uM incubated for 48 hrs by Annexin V-FITC/propidium iodide staining based flow cytometry (reference value: 0.067%); format: functional; how it was run: as §2
# SGC-7901 [13] = assay: Induction of apoptosis in human SGC-7901 cells assessed as late apoptotic cells at 2 uM incubated for 48 hrs by Annexin V-FITC/propidium iodide staining based flow cytometry (reference value: 1.11%); format: functional; how it was run: as §2
# SGC-7901 [14] = assay: Induction of apoptosis in human SGC-7901 cells assessed as early apoptotic cells at 2 uM incubated for 48 hrs by Annexin V-FITC/propidium iodide staining based flow cytometry (reference value: 2.12%); format: functional; how it was run: as §2
# SGC-7901 [15] = assay: Induction of apoptosis in human SGC-7901 cells assessed as viable cells at 2 uM incubated for 48 hrs by Annexin V-FITC/propidium iodide staining based flow cytometry (reference value: 96.7%); format: functional; details: read-out: Activity; how it was run: as §2
# SGC-7901 [16] = assay: Induction of apoptosis in human SGC-7901 cells assessed as necrotic cells at 1 uM incubated for 48 hrs by Annexin V-FITC/propidium iodide staining based flow cytometry (reference value: 0.067%); format: functional; how it was run: as §2
# SGC-7901 [17] = assay: Induction of apoptosis in human SGC-7901 cells assessed as late apoptotic cells at 1 uM incubated for 48 hrs by Annexin V-FITC/propidium iodide staining based flow cytometry (reference value: 1.11%); format: functional; how it was run: as §2
# SGC-7901 [18] = assay: Induction of apoptosis in human SGC-7901 cells assessed as early apoptotic cells at 1 uM incubated for 48 hrs by Annexin V-FITC/propidium iodide staining based flow cytometry (reference value: 2.12%); format: functional; how it was run: as §2
# SGC-7901 [19] = assay: Induction of apoptosis in human SGC-7901 cells assessed as viable cells at 1 uM incubated for 48 hrs by Annexin V-FITC/propidium iodide staining based flow cytometry (reference value: 96.7%); format: functional; details: read-out: Activity; how it was run: as §2
# SGC-7901 [20] = assay: Induction of apoptosis in human SGC-7901 cells assessed as necrotic cells at 4 uM incubated for 48 hrs by Annexin V-FITC/propidium iodide staining based flow cytometry (reference value: 0.067%); format: functional; how it was run: as §2
# SGC-7901 [21] = assay: Induction of mitochondrial membrane potential loss in human SGC-7901 cells assessed as increase in green fluorescence intensity at 1 to 4 uM incubated for 48 hrs by JC-1 staining based flow cytometry; format: functional, cell-based; details: dose 1-4 µM
# How it was run: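 Gastric cancer cells seeded at 2 × 10⁵ per well and treated 48 h at […]. Cells were detached with 0.5% trypsin, stained with JC-1 for 0.5 h at 37 °C, 5% CO₂ in the dark, washed twice in JC-1 buffer, and analysed by flow cytometry. Read-out was red aggregate versus green monomer fluorescence. At least 3 runs.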
# SGC-7901 [22] = assay: Induction of cell cycle arrest in human SGC-7901 cells assessed as accumulation in S phase at 2 uM incubated for 48 hrs by PI staining based flow cytometry analysis (reference value: 37.4%); format: functional
# SGC-7901 [23] = assay: Induction of cell cycle arrest in human SGC-7901 cells assessed as accumulation in G1 phase at 4 uM incubated for 48 hrs by PI staining based flow cytometry analysis (reference value: 38.1%); format: functional
# SGC-7901 [24] = assay: Induction of cell cycle arrest in human SGC-7901 cells assessed as accumulation in G2 phase at 4 uM incubated for 48 hrs by PI staining based flow cytometry analysis (reference value: 24.6%); format: functional
# SGC-7901 [25] = assay: Induction of cell cycle arrest in human SGC-7901 cells assessed as accumulation in S phase at 4 uM incubated for 48 hrs by PI staining based flow cytometry analysis (reference value: 37.4%); format: functional
# CCRF S-180 [26] = assay: Antitumor activity against mouse S180 cells allografted in Kunming mouse assessed as reduction in tumor weight at 60 mg/kg, po administered once daily for consecutive 10 days (reference value: 2.02+/-0.19g); format: functional; details: time 10 day
# How it was run: (§3)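 Kunming mice (SPF, male or female, 20 ± 2 g) inoculated subcutaneously in the right front armpit with seven-day-old ascites (0.2 mL, 2 × 10⁶ cells). After 24 h, randomized into groups of 10 and weighed. Dosed by oral gavage at 60 mg/kg/day or given normal saline (10 mL/kg) once daily for ten days. Killed on day 11 and tumors weighed. Inhibition rate = (Wcontrol − Wtreated)/Wcontrol × 100%.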
# HepG2 [27] = assay: Antitumor activity against human HepG2 cells xenografted in Kunming mouse assessed as reduction in tumor weight at 60 mg/kg, po administered once daily for consecutive 10 days (reference value: 2.01+/-0.09g); format: functional; details: time 10 day; how it was run: as §3
# CCRF S-180 [28] = assay: Antitumor activity against mouse S180 cells allografted in Kunming mouse assessed as tumor growth inhibition at 60 mg/kg, po administered once daily for consecutive 10 days; format: functional; details: CCRF S-180, 240 h, time 10 day, read-out: TGI; how it was run: as §3
# HepG2 [29] = assay: Antitumor activity against human HepG2 cells xenografted in Kunming mouse assessed as tumor growth inhibition at 60 mg/kg, po administered once daily for consecutive 10 days; format: functional; details: HepG2, 240 h, time 10 day, read-out: TGI; how it was run: as §3
# [30] = Toxicity in Kunming mouse allografted with mouse S180 cells assessed as body weight at 60 mg/kg, po administered once daily for consecutive 10 days (reference value: 19.38 to 19.99g); format: organism-based, CCRF S-180; details: in vivo, 240 h, time 10 day; how it was run: as §3
# [31] = Toxicity in Kunming mouse xenografted with […] cells assessed as body weight at 60 mg/kg, po administered once daily for consecutive 10 days (reference value: 19.15 to 19.87g); format: organism-based; details: in vivo, 240 h, time 10 day; how it was run: as §3
# Sequence of Telomerase reverse transcriptase (O14746 whole entry): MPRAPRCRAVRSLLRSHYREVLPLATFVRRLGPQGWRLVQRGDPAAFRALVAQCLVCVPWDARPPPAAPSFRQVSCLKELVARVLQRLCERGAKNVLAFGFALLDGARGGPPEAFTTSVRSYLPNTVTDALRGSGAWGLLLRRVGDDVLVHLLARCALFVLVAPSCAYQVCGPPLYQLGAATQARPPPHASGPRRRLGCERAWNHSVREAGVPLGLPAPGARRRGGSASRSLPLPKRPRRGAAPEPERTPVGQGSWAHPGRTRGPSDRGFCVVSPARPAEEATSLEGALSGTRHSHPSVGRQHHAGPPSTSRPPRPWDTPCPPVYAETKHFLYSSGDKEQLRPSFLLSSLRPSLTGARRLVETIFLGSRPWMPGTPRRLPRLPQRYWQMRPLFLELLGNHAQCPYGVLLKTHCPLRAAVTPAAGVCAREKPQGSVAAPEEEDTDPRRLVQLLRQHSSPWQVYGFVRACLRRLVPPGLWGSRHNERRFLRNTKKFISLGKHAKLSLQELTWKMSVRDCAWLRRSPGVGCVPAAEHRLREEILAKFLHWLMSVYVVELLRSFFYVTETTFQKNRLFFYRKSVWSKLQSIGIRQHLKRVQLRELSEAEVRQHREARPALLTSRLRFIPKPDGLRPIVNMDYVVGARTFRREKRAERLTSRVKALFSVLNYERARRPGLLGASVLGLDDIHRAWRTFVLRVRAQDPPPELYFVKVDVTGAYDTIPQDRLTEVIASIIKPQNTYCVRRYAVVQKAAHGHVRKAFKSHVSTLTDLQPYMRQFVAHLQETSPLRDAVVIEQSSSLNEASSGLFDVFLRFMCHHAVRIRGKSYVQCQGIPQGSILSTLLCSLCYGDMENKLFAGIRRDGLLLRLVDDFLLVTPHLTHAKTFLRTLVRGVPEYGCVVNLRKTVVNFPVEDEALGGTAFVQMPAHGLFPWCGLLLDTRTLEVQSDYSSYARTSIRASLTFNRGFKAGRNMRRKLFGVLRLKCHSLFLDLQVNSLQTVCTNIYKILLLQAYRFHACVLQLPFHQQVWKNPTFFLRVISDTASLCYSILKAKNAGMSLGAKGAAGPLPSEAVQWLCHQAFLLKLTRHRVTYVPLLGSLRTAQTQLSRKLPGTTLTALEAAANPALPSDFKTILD
smiles,measurement,setting,value
COc1cc(OC)c(C(=O)c2ccc(OC)c(OCC(=O)OC[C@@H]3C=C[C@H](n4cc(C)c(=O)[nH]c4=O)O3)c2)cc1OC,IC50,HeLa,28.6 µM
same,IC50,SMMC-7721,20.1 µM
same,IC50,HepG2 [1],28.6 µM
same,IC50,SGC-7901 [2],31.4 µM
COc1cc(OC)c(C(=O)c2ccc(OC)c(OC(=O)CCC(=O)OC[C@@H]3C=C[C@H](n4cc(C)c(=O)[nH]c4=O)O3)c2)cc1OC,IC50,HeLa,2.65 µM
same,IC50,SMMC-7721,2.86 µM
same,IC50,HepG2 [1],6.85 µM
same,IC50,SGC-7901 [2],2.27 µM
same,IC50,[3],6.43 µM
COc1ccc(C(=O)c2ccc(F)cc2)cc1OC(=O)CCC(=O)OC[C@@H]1C=C[C@H](n2cc(C)c(=O)[nH]c2=O)O1,IC50,HeLa,17.8 µM
same,IC50,SMMC-7721,22.6 µM
same,IC50,HepG2 [1],20.3 µM
same,IC50,SGC-7901 [2],8.25 µM
COc1ccc(C(=O)c2ccc(F)cc2)cc1OCC(=O)OC[C@@H]1C=C[C@H](n2cc(C)c(=O)[nH]c2=O)O1,IC50,HeLa,36.3 µM
same,IC50,SMMC-7721,40.3 µM
same,IC50,HepG2 [1],38 µM
same,IC50,SGC-7901 [2],29.1 µM
COc1cccc2c1C(=O)c1c(O)c3c(c(O)c1C2=O)C[C@@](O)(C(=O)CO)C[C@@H]3O[C@H]1C[C@H](N)[C@H](O)[C@H](C)O1 [DOXORUBICIN],IC50,HeLa,3.99 µM
same,IC50,SMMC-7721,1.95 µM
same,IC50,SGC-7901 [2],3.41 µM
COc1ccc(C(=O)c2ccccc2OC)cc1OCC(=O)OC[C@@H]1C=C[C@H](n2cc(C)c(=O)[nH]c2=O)O1,IC50,HeLa,30.2 µM
same,IC50,SMMC-7721,32.3 µM
COc1cccc(C(=O)c2ccc(OC)c(OC(=O)CCC(=O)OC[C@@H]3C=C[C@H](n4cc(C)c(=O)[nH]c4=O)O3)c2)c1,Activity,SGC-7901 [4],42.6%
same,Activity,SGC-7901 [5],28.5%
same,Activity,SGC-7901 [6],37.1%
same,Activity,SGC-7901 [7],30%
same,Activity,SGC-7901 [8],32.9%
same,IC50,HeLa,1.58 µM
same,IC50,SMMC-7721,0.82 µM
same,IC50,HepG2 [1],3.15 µM
same,Activity,SGC-7901 [9],33.2%
same,IC50,SGC-7901 [2],0.77 µM
same,Activity,SGC-7901 [10],26.4%
same,viability at 4 µM,SGC-7901 [11],40.2%
same,Activity,SGC-7901 [12],0.282%
same,Activity,SGC-7901 [13],19.7%
same,Activity,SGC-7901 [14],18.3%
same,viability at 2 µM,SGC-7901 [15],61.8%
same,Activity,SGC-7901 [16],0.07%
same,Activity,SGC-7901 [17],5.96%
same,Activity,SGC-7901 [18],7.34%
same,viability at 1 µM,SGC-7901 [19],86.6%
same,Activity,SGC-7901 [20],0.3%
same,Activity,SGC-7901 [21],Active
same,Activity,SGC-7901 [22],28.9%
same,Activity,SGC-7901 [23],15.8%
same,Activity,SGC-7901 [24],60.9%
same,Activity,SGC-7901 [25],23.2%
same,Activity,CCRF S-180 [26],1.2 g
same,Activity,HepG2 [27],1.04 g
same,inhibition in vivo at 60 mg/kg,CCRF S-180 [28],40.6%
same,inhibition in vivo at 60 mg/kg,HepG2 [29],48.5%
same,Activity,[30],24.25 g
same,Activity,[31],26.34 g
same,IC50,[3],7.01 µM
